Compounds with a hit are over-represented: about 3% of the library has one in this group of screens.
Cl transport mod: modulators of human KCC2 chloride dependent transport. AID 1456. actives 2.2% (n = 190,000). B-score of Tl+ flux slope (higher = more flux/activation; lower = inhibition) at 10 µM. Q9H2X9. KCC2 cells, thallium flux FluoZin-2 fluorescence;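 active = thallium flux slope and its plate-corrected score both differing from the plate sample mean at a set confidence after two filtering rounds, in either direction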;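 note: slope of fluorescence scaled to starting intensity during 10 to 20 s after thallium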
Rad51 HR inh: Rad51 (human) homologous recombination inhibition; Q06609; hRad51 DNA strand exchange, fluorescence dequenching; inhibition, % at 10 µM; actives 0.085% (n = 200,000);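 active = inhibition above 40% at the single screening dose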
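Test system – preformed human Rad51 ssDNA filaments · Reagent – Donor/quencher-labelled 47-bp dsDNA substrate · Incubation – 37 °C 15-min filament assembly, 30-min compound preincubation, 15-min exchange · Signal – FRET fluorescence dequenching, excitation 485 nm, emission 520 nm · Read-out – percent inhibition from fluorescence, normalised to plate control and blank means · Benchmarks – plate control and blank wells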
PKD1 kinase inh: inhibitors of human PKD1 kinase; PKD1 kinase fluorescence polarization assay; inhibition, % (no concentration beside the values); actives 0.056% (n = 200,000); in the data active = inhibition above about 50%
Target sequence (Q15139 whole entry, looked up): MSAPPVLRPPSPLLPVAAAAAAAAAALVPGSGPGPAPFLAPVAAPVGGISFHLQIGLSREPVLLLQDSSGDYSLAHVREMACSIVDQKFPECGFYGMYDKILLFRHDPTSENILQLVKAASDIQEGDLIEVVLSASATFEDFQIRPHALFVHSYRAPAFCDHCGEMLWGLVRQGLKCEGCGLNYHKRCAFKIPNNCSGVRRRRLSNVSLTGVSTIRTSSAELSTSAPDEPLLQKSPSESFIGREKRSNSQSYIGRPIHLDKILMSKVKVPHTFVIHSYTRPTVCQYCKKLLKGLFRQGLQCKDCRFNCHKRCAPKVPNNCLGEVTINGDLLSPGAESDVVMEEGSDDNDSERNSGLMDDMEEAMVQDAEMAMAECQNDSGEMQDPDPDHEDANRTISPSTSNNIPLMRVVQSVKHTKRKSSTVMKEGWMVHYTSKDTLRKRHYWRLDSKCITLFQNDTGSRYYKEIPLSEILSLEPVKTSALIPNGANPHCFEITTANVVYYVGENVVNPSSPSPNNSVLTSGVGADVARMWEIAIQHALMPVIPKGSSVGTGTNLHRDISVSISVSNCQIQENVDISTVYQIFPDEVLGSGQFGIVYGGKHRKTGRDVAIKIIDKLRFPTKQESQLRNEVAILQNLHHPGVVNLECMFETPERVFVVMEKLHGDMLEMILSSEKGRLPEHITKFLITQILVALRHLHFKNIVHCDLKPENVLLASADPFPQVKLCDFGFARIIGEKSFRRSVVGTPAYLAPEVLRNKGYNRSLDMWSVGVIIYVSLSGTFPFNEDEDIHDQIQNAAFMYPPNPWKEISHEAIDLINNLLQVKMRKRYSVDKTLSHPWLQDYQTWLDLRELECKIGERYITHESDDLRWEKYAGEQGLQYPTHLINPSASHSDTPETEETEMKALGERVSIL
ROMK primary: human ROMK K+ channel modulation, primary screen | P48048 | Tet-inducible ROMK, thallium flux fluorescence; actives lie on both sides | B-score at 10 µM | actives 2% (n = 130,000) | AID 1918;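 active = signal ratio slope over the read window, or its plate-corrected B-score, at least 3 SD from the plate mean, either direction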;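 note: B-score of the F/F0 ratio slope over 7 to 12 s after thallium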
Hits are given with their value.

How did Cc1cccc(-c2nnn(Cc3nnc(NC(=O)c4ccccc4)s3)n2)c1 do in these assays?
Rad51 HR inh: 88; PKD1 kinase inh: inactive

Results for c1cncc(CNc2ncnc3sccc23)c1 ?
Cl transport mod: inactive; Rad51 HR inh: inactive; PKD1 kinase inh: inactive; ROMK primary: inactive

How did CC1CN(S(=O)(=O)c2ccc(C(=O)Nc3nnc(-c4ccc5c(c4)CCCC5)o3)cc2)CC(C)O1 (stereo not drawn) do in these assays?
Cl transport mod: 7.91; Rad51 HR inh: inactive; PKD1 kinase inh: inactive

Results for CCN(C(=S)NC(=O)c1ccccc1Br)C1CCCCC1 ?
Cl transport mod: 63; PKD1 kinase inh: inactive; ROMK primary: 6.9

How did Cc1ccccc1/C=N/Nc1nc2ccccc2c(=O)n1O do in these assays?
Cl transport mod: inactive; Rad51 HR inh: inactive; ROMK primary: inactive

Results for Cc1ccc(C(=O)N/C(=C/c2ccc(-c3cc(C(F)(F)F)ccc3Cl)o2)C(=O)NCc2cccnc2)cc1 ?
Rad51 HR inh: inactive; PKD1 kinase inh: inactive; ROMK primary: inactive

What do the screens show for `CC(C)(C)c1ccc(C(=O)Nc2ccc(NC(=O)C(=O)O)cc2)o1`?
Cl transport mod: inactive; Rad51 HR inh: inactive; PKD1 kinase inh: inactive; ROMK primary: inactive

What do the screens show for `CCC(c1nnnn1CCOC)N(Cc1ccc(C)cc1)Cc1cc2cc(OC)ccc2[nH]c1=O` (stereo not drawn)?
Cl transport mod: -3.13; Rad51 HR inh: inactive; PKD1 kinase inh: inactive

Results for C=CCn1c(SCC(=O)Nc2ccc3c(c2)OCO3)nc2ccccc2c1=O ?
Cl transport mod: inactive; Rad51 HR inh: inactive; PKD1 kinase inh: inactive; ROMK primary: inactive

What do the screens show for `COc1ccc(-c2nnc(NC(=O)c3ccc(S(=O)(=O)N4CCCc5ccccc54)cc3)o2)cc1`?
Cl transport mod: 12.5; PKD1 kinase inh: inactive

What do the screens show for `CCOc1ccc(NC(=O)CCN2CCN(S(=O)(=O)c3ccc(OC)cc3)CC2)cc1`?
Rad51 HR inh: inactive; PKD1 kinase inh: inactive; ROMK primary: inactive

Results for O=C(O)c1ccc(NC(=S)NC(NC(=O)c2ccco2)C(Cl)(Cl)Cl)cc1 (stereo not drawn) ?
Cl transport mod: inactive; Rad51 HR inh: inactive; PKD1 kinase inh: inactive; ROMK primary: inactive

How did N/C(Cc1cccs1)=N\OC(=O)COc1ccc(Br)cc1Cl do in these assays?
Cl transport mod: inactive; Rad51 HR inh: inactive; PKD1 kinase inh: inactive

Results for COc1ccc(/C=C(\NC(=O)c2ccc(C)cc2)C(=O)Nc2c(C)n(C)n(-c3ccccc3)c2=O)cc1 ?
Cl transport mod: inactive; Rad51 HR inh: inactive; PKD1 kinase inh: inactive; ROMK primary: inactive

Results for CC(=O)N/N=C/c1cc(C(C)C)cc(/C=N/NC(C)=O)c1O ?
Cl transport mod: 5.71; Rad51 HR inh: inactive; PKD1 kinase inh: inactive; ROMK primary: -3.34

What do the screens show for `CC(C)CNC(=S)NC(=O)c1ccccc1Cl`?
Cl transport mod: 50; Rad51 HR inh: inactive; PKD1 kinase inh: inactive

How did Fc1cccc(Cl)c1/C=N/n1c(-c2cccnc2)n[nH]c1=S do in these assays?
Cl transport mod: inactive; Rad51 HR inh: inactive; PKD1 kinase inh: inactive

What do the screens show for `COc1ccc(CNC(=O)c2csc(Cc3ccc(OC)cc3)n2)cc1`?
Rad51 HR inh: inactive; PKD1 kinase inh: inactive

How did CN1CCc2nc(SCc3ccc(Cl)cc3)c(C#N)c(-c3cccs3)c2C1 do in these assays?
Rad51 HR inh: inactive; PKD1 kinase inh: inactive; ROMK primary: -3.4

What do the screens show for `NC(=O)c1sc2nnc(-c3ccccc3)c(-c3ccccc3)c2c1N`?
Cl transport mod: inactive; Rad51 HR inh: inactive; ROMK primary: inactive

Results for O=C(Nc1nc(-c2cccs2)cs1)c1cc2ccccc2oc1=O ?
Cl transport mod: inactive; PKD1 kinase inh: inactive; ROMK primary: 1.63

What do the screens show for `COc1ccc(NC(=S)NC(=O)c2ccccc2Cl)cc1`?
Cl transport mod: 21; Rad51 HR inh: inactive; PKD1 kinase inh: inactive; ROMK primary: 5.4

How did C[C@H]1CC[C@H]2C(=O)N3[C@H](c4ccccc4Br)[C@@H](C)CC[C@H]3C(=O)N2[C@@H]1c1ccccc1Br do in these assays?
Cl transport mod: 4.37; PKD1 kinase inh: inactive; ROMK primary: -4.29

Results for CCNC(=S)N/N=C(\C)c1ccco1 ?
Cl transport mod: inactive; Rad51 HR inh: inactive; PKD1 kinase inh: inactive; ROMK primary: inactive

How did COC(=O)c1cn(NC(=O)Cc2ccccc2Br)c(=O)c2ccccc12 do in these assays?
Rad51 HR inh: inactive; PKD1 kinase inh: inactive; ROMK primary: inactive

What do the screens show for `O=C(NC(=S)N1CCCc2ccccc21)c1ccc(Cl)cc1`?
Cl transport mod: 56.5; Rad51 HR inh: inactive; PKD1 kinase inh: inactive; ROMK primary: inactive

Results for CCOP(=O)(Nc1ccc2oc(=O)c3ccccc3c2c1)OCC ?
Cl transport mod: inactive

What do the screens show for `Cc1cc(C)nc(Sc2ncnc3sc4c(c23)CCC4)n1`?
Cl transport mod: 7.63; Rad51 HR inh: inactive; PKD1 kinase inh: inactive

What do the screens show for `Cc1cccc(N2CCN(C(=O)c3ccc4ncsc4c3)CC2)c1C`?
Cl transport mod: inactive; PKD1 kinase inh: inactive; ROMK primary: 3.27
